Measured values taken from ChEMBL document CHEMBL1649213, “The arabinosyltransferase EmbC is inhibited by ethambutol in Mycobacterium tuberculosis” (2009).
Values after ≈ are worked out from the molar mass of the structure shown.

Experiments:
Assay type in all cases: functional
[1] = test system: Mycobacterium tuberculosis; assay: Antimicrobial activity against Mycobacterium tuberculosis expressing EmbC M300L mutant gene after 48 hrs by agar proportion method
[2] = test system: Mycobacterium tuberculosis; assay: Antimicrobial activity against Mycobacterium tuberculosis harboring Mycobacterium smegmatis embB M292L mutant gene after 48 hrs by agar proportion method
[3] = test system: Mycobacterium tuberculosis; assay: Antimicrobial activity against Mycobacterium tuberculosis expressing EmbC M300I mutant gene after 48 hrs
Outline: (§1)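 Spot test: 20 µl exponential-phase culture spotted on 7H10 agar plus 10% OADC with EMB 0 to 128 µg/ml. Incubated at 37°C for 10 to 30 days, and growth scored against the drug-free lawn. MIC taken as the highest EMB concentration allowing growth.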

[4] = test system: Mycobacterium tuberculosis; assay: Antimicrobial activity against Mycobacterium tuberculosis expressing EmbC T270I mutant gene after 48 hrs; outline: as §1
[5] = test system: Mycobacterium tuberculosis; assay: Antimicrobial activity against Mycobacterium tuberculosis expressing EmbC T270I mutant gene after 48 hrs by agar proportion method
[6] = test system: Mycobacterium tuberculosis; assay: Antimicrobial activity against Mycobacterium tuberculosis harboring Mycobacterium smegmatis embB M292I mutant gene after 48 hrs by agar proportion method
[7] = test system: Mycobacterium tuberculosis; assay: Antimicrobial activity against Mycobacterium tuberculosis expressing EmbC M300V mutant gene after 48 hrs by agar proportion method
[8] = test system: Mycobacterium tuberculosis; assay: Antimicrobial activity against Mycobacterium tuberculosis expressing EmbC M300L mutant gene after 48 hrs; outline: as §1
[9] = test system: Mycobacterium tuberculosis; assay: Ratio of MIC for Mycobacterium tuberculosis expressing wild type EmbC gene to MIC for Mycobacterium tuberculosis expressing EmbC D249G mutant gene
[10] = test system: Mycobacterium tuberculosis; assay: Antimicrobial activity against Mycobacterium tuberculosis expressing EmbC D249G mutant gene after 48 hrs by agar proportion method
Outline: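 Agar proportion method: 10^4 CFU plated on 7H10-OADC with EMB or drug-free, and colonies counted after 4 weeks. MIC99 is the lowest concentration at which <1% of cells formed colonies.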

[11] = test system: Mycobacterium tuberculosis; assay: Antimicrobial activity against Mycobacterium tuberculosis embA V280M gene after 48 hrs by agar proportion method
[12] = test system: Mycobacterium tuberculosis; assay: Antimicrobial activity against Mycobacterium tuberculosis harboring Mycobacterium smegmatis embB M292V mutant gene after 48 hrs by agar proportion method
[13] = test system: Mycobacterium tuberculosis; assay: Antimicrobial activity against Mycobacterium tuberculosis expressing EmbC M300V mutant gene after 48 hrs; outline: as §1
[14] = test system: Mycobacterium tuberculosis; assay: Antimicrobial activity against Mycobacterium tuberculosis harboring Mycobacterium smegmatis embB gene after 48 hrs by agar proportion method
[15] = test system: Mycobacterium tuberculosis; assay: Antimicrobial activity against Mycobacterium tuberculosis expressing EmbC M300I mutant gene after 48 hrs by agar proportion method
[16] = test system: Mycobacterium tuberculosis; assay: Antimicrobial activity against Mycobacterium tuberculosis expressing EmbC D249G mutant gene after 48 hrs; outline: as §1

Structure (SMILES): CC[C@@H](CO)NCCN[C@@H](CC)CO [ETHAMBUTOL]
- MIC90 [1]: 0.5 µg/mL (≈ 2.45 µM)
- MIC [2]: 8 µg/mL (≈ 39.2 µM)
- MIC [3]: <3 µg/mL
- MIC [4]: 4 µg/mL (≈ 19.6 µM)
- MIC90 [5]: 1 µg/mL (≈ 4.89 µM)
- MIC [6]: 3 µg/mL (≈ 14.7 µM)
- MIC90 [7]: <0.5 µg/mL
- MIC [8]: 0.5 µg/mL (≈ 2.45 µM)
- Ratio [9]: 6
- MIC90 [10]: <0.5 µg/mL
- MIC [11]: 4 µg/mL (≈ 19.6 µM)
- MIC [12]: 3 µg/mL (≈ 14.7 µM)
- MIC [13]: 0.5 µg/mL (≈ 2.45 µM)
- MIC [14]: 8 µg/mL (≈ 39.2 µM)
- MIC90 [15]: 1 µg/mL (≈ 4.89 µM)
- MIC [16]: 0.5 µg/mL (≈ 2.45 µM)
